A selection: hits, their analogues and other compounds. The true share with any hit is near 1.8%.
M5 ag: CHRM5 agonism in calcium assay; P08912; CHO-K1 hM5 cells, Fluo-8 calcium fluorescence; 0% DMSO wells, 100% maximal acetylcholine response; activation, % at 3 µM; 360,000 tested, 0.19% active; AID 624037;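 active = activation above the run's mean over test compounds plus 3 SD, cut at about 23% in these data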;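 note: signal is peak over basal fluorescence ratio across the kinetic read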
CHRM5 antagonist: CHRM5 antagonism in calcium assay | P08912 | CHO-hM5 cells, Fluo-8 calcium fluorescence, ACh EC80 | inhibition, % at 3 µM | 360,000 tested, 0.59% active | AID 624040;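 active = inhibition above a per-plate cutoff, the mean of that plate's test compounds plus 3 SD, cut at about 27% in these data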
CHRM4 agonist: agonists of human muscarinic M4 receptor (CHRM4) | activation, % at 3 µM | P08173 | 360,000 tested, 0.14% active | CHO-K1 hM4/Gqi5, Fluo-8 calcium fluorescence; vehicle 0%, full acetylcholine response 100%;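 active = activation above the run mean over all test wells plus 3 SD, cut at about 32% in these data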;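 note: peak over basal fluorescence ratio per well then scaled between controls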
Target sequence (P08173 whole entry, looked up): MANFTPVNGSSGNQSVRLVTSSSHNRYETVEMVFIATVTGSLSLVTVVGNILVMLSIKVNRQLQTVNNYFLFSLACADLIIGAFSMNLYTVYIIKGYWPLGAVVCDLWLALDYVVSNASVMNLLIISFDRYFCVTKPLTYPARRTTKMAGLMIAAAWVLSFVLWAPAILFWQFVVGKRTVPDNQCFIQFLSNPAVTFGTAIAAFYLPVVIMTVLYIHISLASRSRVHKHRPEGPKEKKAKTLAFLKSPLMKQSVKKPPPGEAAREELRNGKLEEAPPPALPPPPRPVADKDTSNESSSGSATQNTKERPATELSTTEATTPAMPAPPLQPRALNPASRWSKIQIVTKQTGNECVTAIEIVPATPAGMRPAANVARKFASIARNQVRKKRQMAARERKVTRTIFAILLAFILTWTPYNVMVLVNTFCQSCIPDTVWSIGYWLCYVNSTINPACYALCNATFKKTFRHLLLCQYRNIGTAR
M4 PAM: potentiates acetylcholine response at human M4 receptor. P08173. CHO-K1 hM4/Gqi5, Fluo-8 calcium fluorescence, ACh EC20; 0% = ACh EC20, 100% = maximal ACh. activation, % at 3 µM. 360,000 tested, 0.4% active;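 active = activation above its plate's cutoff, the mean activation of sample wells plus 3 SD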
M4 antag: blocks acetylcholine activation of human M4 receptor | P08173 | CHO-hM4 cells, ACh EC80, Fluo-8 calcium fluorescence | inhibition, % at 3 µM | 360,000 tested, 0.73% active | AID 624125;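 active = inhibition above its plate's cutoff, the mean inhibition of sample wells plus 3 SD, cut at about 27% in these data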
CHRM5 PAM: potentiates acetylcholine response at human M5 receptor; 360,000 tested, 0.3% active; AID 624038; CHO-K1 hM5, Fluo-8 calcium, ACh EC20 PAM; 0% = ACh EC20, 100% = ACh EC100; activation, % at 3 µM;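 active = activation above the run cutoff, the mean activation of all test compounds plus 3 SD, cut at about 18% in these data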
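System – CHO-K1 hM5 cells · Compound – 3 µM, single dose · Incubation – compound preincubation 140 s before EC20 acetylcholine addition · Technique – Fluo-8 calcium fluorescence · Measure – Max/basal fluorescence ratio as % of EC20–EC100 ACh window · Benchmarks – low control EC20 acetylcholine (0%), high control EC100 acetylcholine (100%) · Replication – singlicate, one well per test compound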
A number is an active result.

`CN(C)C(C)(C)C#CC(O)(c1ccccc1)c1ccccc1` gave M5 ag inactive, CHRM5 antagonist 83, CHRM4 agonist inactive, M4 PAM inactive, M4 antag 53 and CHRM5 PAM inactive.
Screening COCCCNC(=O)C[C@@H]1C[C@@]2(C(=O)OC)CCCCC=C2N(Cc2ccco2)C1=O returned M5 ag inactive, CHRM5 antagonist inactive, CHRM4 agonist inactive, M4 PAM inactive, M4 antag inactive and CHRM5 PAM inactive.
`CN(C)CCNc1ncnc2c1ncn2[C@H]1CN(Cc2ccncc2)C[C@@H](CO)O1` gave M5 ag inactive, CHRM5 antagonist inactive, CHRM4 agonist inactive, M4 PAM inactive, M4 antag inactive and CHRM5 PAM inactive.
Screening N#C/C(=C\c1ccc(O)cc1)c1nc2ccccc2o1 returned M5 ag inactive, CHRM5 antagonist inactive, CHRM4 agonist inactive, M4 PAM inactive, M4 antag inactive and CHRM5 PAM inactive.
Screening O=C(/C(=C/O)N=Nc1ccccc1)c1ccc(Cl)cc1 returned M5 ag inactive, CHRM5 antagonist inactive, CHRM4 agonist inactive, M4 PAM inactive, M4 antag inactive and CHRM5 PAM 19.
For CCn1cc([N+](=O)[O-])c(C(=O)N2N=C(c3ccc4ccccc4c3)CC2c2ccccc2O)n1 (configuration not stated) the results were M5 ag inactive, CHRM5 antagonist inactive, CHRM4 agonist inactive, M4 PAM inactive, M4 antag inactive and CHRM5 PAM inactive.
`CC(C)N(C(=O)C1CC(=O)OC12CCCCC2)C(C)C` (configuration not stated) gave M5 ag inactive, CHRM5 antagonist inactive, CHRM4 agonist inactive, M4 PAM inactive, M4 antag 30 and CHRM5 PAM inactive.
CCN(CC)c1ccc(/C=C(\C#N)C(=O)c2ccc(Br)cc2)cc1 was read as M5 ag 108.0, CHRM5 antagonist 70.2, CHRM4 agonist 58.3, M4 PAM inactive, M4 antag 51.2 and CHRM5 PAM inactive.
For CCCC1N2CC3([N+](=O)[O-])CN1CC([N+](=O)[O-])(C2)C3(C)C (configuration not stated) the results were M5 ag inactive, CHRM5 antagonist inactive, CHRM4 agonist inactive, M4 PAM 20, M4 antag inactive and CHRM5 PAM inactive.
For CCC1Nc2ncnc(N3CCOCC3)c2N(Cc2ccc(Cl)cc2)C1=O (configuration not stated) the results were M5 ag inactive, CHRM5 antagonist inactive, CHRM4 agonist inactive, M4 PAM 24, M4 antag inactive and CHRM5 PAM inactive.
`OC[C@@H]1CN(Cc2ccco2)C[C@H](n2cnc3c(NCc4ccc(F)cc4)ncnc32)O1` gave M5 ag inactive, CHRM5 antagonist inactive, CHRM4 agonist inactive, M4 PAM inactive, M4 antag inactive and CHRM5 PAM inactive.
Screening c1ccc2oc(SCc3cn4ccsc4n3)nc2c1 returned M5 ag inactive, CHRM5 antagonist inactive, CHRM4 agonist inactive, M4 PAM inactive, M4 antag 37.5 and CHRM5 PAM inactive.
Screening Cc1ccccc1CS(=O)(=O)c1ncc(Cl)c(C(=O)Nc2ccc(F)cc2)n1 returned M5 ag inactive, CHRM5 antagonist inactive, CHRM4 agonist inactive, M4 PAM inactive, M4 antag 29.1 and CHRM5 PAM inactive.
`Cc1ccccc1-c1noc(N)c1C#N` gave M5 ag inactive, CHRM5 antagonist inactive, CHRM4 agonist inactive, M4 PAM 43.2, M4 antag inactive and CHRM5 PAM 24.7.
Screening COC(=O)CNC(=O)CSc1ccccn1 returned M5 ag inactive, CHRM5 antagonist inactive, CHRM4 agonist inactive, M4 PAM inactive, M4 antag inactive and CHRM5 PAM inactive.
Screening CC(=O)Nc1ccccc1-c1nc2cc(C#N)c(C#N)cc2[nH]c1=O returned M5 ag inactive, CHRM5 antagonist inactive, CHRM4 agonist inactive, M4 PAM inactive, M4 antag inactive and CHRM5 PAM inactive.
Fc1ccc(-c2cc(C(F)(F)C(F)F)[nH]n2)cc1 was read as M5 ag 32, CHRM5 antagonist inactive, CHRM4 agonist inactive, M4 PAM inactive, M4 antag inactive and CHRM5 PAM inactive.
COc1ccc(C(C)NC(=O)C2CCN(CCOc3ccc(Cl)cc3Cl)CC2)cc1OC (configuration not stated) was read as M5 ag inactive, CHRM5 antagonist inactive, CHRM4 agonist inactive, M4 PAM inactive, M4 antag inactive and CHRM5 PAM inactive.
`CCN(CC)CC(=O)Nc1c(C)cc(C(C)(C)C)cc1C` gave M5 ag inactive, CHRM5 antagonist inactive, CHRM4 agonist inactive, M4 PAM inactive, M4 antag inactive and CHRM5 PAM inactive.
CCCCCCCCN1C(=O)[C@H](CC(=O)NCc2ccc(C)o2)C[C@@]2(C(=O)OC)CCCCC=C12 was read as M5 ag inactive, CHRM5 antagonist inactive, CHRM4 agonist inactive, M4 PAM inactive, M4 antag inactive and CHRM5 PAM inactive.
`COC(=O)[C@]1(Sc2ccc(C)cc2)CC(=O)N[C@@H]1c1ccccc1` gave M5 ag inactive, CHRM5 antagonist inactive, CHRM4 agonist inactive, M4 PAM inactive, M4 antag inactive and CHRM5 PAM inactive.
CCSc1nncn1/N=C/c1ccc(OC)c(OC)c1 was read as M5 ag inactive, CHRM5 antagonist inactive, CHRM4 agonist inactive, M4 PAM inactive, M4 antag inactive and CHRM5 PAM inactive.
`COc1ccc(-c2sc3cc4c(cc3c2C#Cc2ccc(N)cc2)OCO4)cc1` gave M5 ag 26, CHRM5 antagonist inactive, CHRM4 agonist inactive, M4 PAM inactive, M4 antag inactive and CHRM5 PAM inactive.
`Cc1ccc(NC(=O)CCNC(=O)c2ccccc2Cl)nc1` gave M5 ag inactive, CHRM5 antagonist inactive, CHRM4 agonist inactive, M4 PAM inactive, M4 antag inactive and CHRM5 PAM inactive.
For CCOc1cc(/C=C2\COc3ccccc3C2=O)cc(Br)c1OCC(=O)N(C)C the results were M5 ag inactive, CHRM5 antagonist inactive, CHRM4 agonist inactive, M4 PAM inactive, M4 antag 29 and CHRM5 PAM inactive.
Cc1ccccc1C[n+]1cccc2ccccc21 was read as M5 ag inactive, CHRM5 antagonist inactive, CHRM4 agonist inactive, M4 PAM inactive, M4 antag inactive and CHRM5 PAM inactive.
`Cc1ccc(C)c(N2CCN(S(=O)(=O)c3ccc4c(c3)NC(=O)CC(=O)N4)CC2)c1` gave M5 ag inactive, CHRM5 antagonist inactive, CHRM4 agonist inactive, M4 PAM inactive, M4 antag 88.1 and CHRM5 PAM inactive.
